Measurements as given in ChEMBL document CHEMBL4431364, “Discovery and synthetic optimization of a novel scaffold for hydrophobic tunnel-targeted autotaxin inhibition” (Bioorg Med Chem, 2016).

How the values were obtained:
[1] = target: T1, Glycerophosphocholine cholinephosphodiesterase ENPP6 (Homo sapiens) (UniProt Q6UWR7); experiment: Inhibition of C-terminal FLAG tagged human recombinant NPP6 expressed in insect sf9 cells assessed as remaining enzyme activity response at 10 uM using pNPPC as substrate measured every 2 mins for 1 hr by […]
T1 sequence (whole entry): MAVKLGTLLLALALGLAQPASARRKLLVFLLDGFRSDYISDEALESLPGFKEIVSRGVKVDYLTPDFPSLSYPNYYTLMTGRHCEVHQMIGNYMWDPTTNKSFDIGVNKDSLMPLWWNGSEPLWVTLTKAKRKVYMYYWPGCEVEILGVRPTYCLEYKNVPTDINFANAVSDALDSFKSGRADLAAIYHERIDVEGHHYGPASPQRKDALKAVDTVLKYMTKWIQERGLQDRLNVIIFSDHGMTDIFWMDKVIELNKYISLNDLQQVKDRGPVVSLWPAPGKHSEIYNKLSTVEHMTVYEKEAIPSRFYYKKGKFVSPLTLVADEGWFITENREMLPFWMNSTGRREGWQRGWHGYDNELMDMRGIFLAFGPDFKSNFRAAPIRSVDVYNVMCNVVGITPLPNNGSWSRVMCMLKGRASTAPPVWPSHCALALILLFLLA
In short: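 Final 10 nM human FLAG-fusion NPP6, 10 μM compound, 10 μM pNPPC in 500 mM NaCl, 100 mM Tris-HCl, 0.05% Triton X-100, pH 9. A405 at 37 °C every 2 min for 1 h. Background absorbance subtracted. Mean percent response relative to enzyme-only control (no-enzyme = 0%). Triplicate.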

Autotaxin [2] = target: T2, Autotaxin (Homo sapiens, UniProt Q13822); experiment: Inhibition of C-terminal FLAG tagged human recombinant ATX expressed in insect sf9 cells using FS-3 as substrate measured every 2 mins for 60 mins by FRET assay
In short: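 Dose response over 0.03 to 30 μM compound, 10 nM human FLAG-fusion ATX, 1 μM FS-3 in pH 8.0 Tris/BSA assay buffer. Fluorescence at 485/520 nm every 2 min for 60 min at 37 °C, normalized to no-ATX and no-compound controls. IC50 by non-linear regression. Triplicate.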

Autotaxin [3] = target: T2, Autotaxin; experiment: Inhibition of C-terminal FLAG tagged human recombinant ATX expressed in insect sf9 cells at 10 uM using FS-3 as substrate measured every 2 mins for 60 mins by FRET assay
In short: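 10 μM compound with 10 nM human FLAG-fusion ATX in pH 8.0 Tris buffer (30 μM BSA, 1 mM CaCl2, 1 mM MgCl2, 5 mM KCl, 140 mM NaCl) and 1 μM FS-3. Fluorescence at ex 485/em 520 nm read every 2 min for 60 min at 37 °C. Normalized to no-ATX (0%) and ATX without compound (100%). Triplicate.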

[4] = target: T3, Ectonucleotide pyrophosphatase/phosphodiesterase family member 7 (Homo sapiens) (UniProt Q6UWV6); experiment: Inhibition of C-terminal FLAG tagged human recombinant NPP7 expressed in insect sf9 cells assessed as remaining enzyme activity response at 10 uM using pNPPC as substrate measured every 2 mins for 1 hr by […]
T3 sequence (whole entry): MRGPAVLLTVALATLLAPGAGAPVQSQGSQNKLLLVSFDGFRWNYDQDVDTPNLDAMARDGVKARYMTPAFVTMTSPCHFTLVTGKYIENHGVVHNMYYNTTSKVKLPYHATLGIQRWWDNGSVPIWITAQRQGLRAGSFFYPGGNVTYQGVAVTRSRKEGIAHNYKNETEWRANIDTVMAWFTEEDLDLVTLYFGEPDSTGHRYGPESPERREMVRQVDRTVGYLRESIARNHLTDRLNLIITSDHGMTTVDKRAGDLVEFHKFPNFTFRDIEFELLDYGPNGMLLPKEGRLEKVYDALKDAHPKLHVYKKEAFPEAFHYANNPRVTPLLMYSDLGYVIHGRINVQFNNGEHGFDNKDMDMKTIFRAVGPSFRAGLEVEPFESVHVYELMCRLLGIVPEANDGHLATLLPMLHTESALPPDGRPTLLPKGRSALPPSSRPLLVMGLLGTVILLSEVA
In short: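 Human FLAG-fusion NPP7 (10 nM final) with 10 μM compound and 10 μM pNPPC in 50 mM Tris-HCl, 150 mM NaCl, 10 mM taurocholate, pH 8. Absorbance at 405 nm, 37 °C, every 2 min for an hour. Background subtracted. Mean percent of enzyme-only response (no-enzyme = 0%). Triplicate.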

Autotaxin [5] = target: T2, Autotaxin; experiment: Inhibition of C-terminal FLAG tagged human recombinant ATX expressed in insect sf9 cells at 10 uM using pNP-TMP as substrate measured every 2 mins for 60 mins by absorbance
Autotaxin [6] = target: T2, Autotaxin; experiment: Inhibition of C-terminal FLAG tagged human recombinant ATX expressed in insect sf9 cells using pNP-TMP as substrate measured every 2 mins for 60 mins by absorbance
In short: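 Dose response 0.03 to 30 μM compound against 10 nM human FLAG-fusion ATX with 1 mM pNP-TMP in pH 8.0 Tris/BSA buffer. A405 every 2 min for 60 min at 37 °C, normalized to no-enzyme and uninhibited controls. IC50 by non-linear regression. Triplicate.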

SMILES	Activity [1]	IC50 (Autotaxin [2])	inhibition (Autotaxin [3])	Activity [4]	inhibition (Autotaxin [5])	IC50 (Autotaxin [6])
O=C(COc1ccc(Cl)cc1Cl)N1CCN(c2ccc([N+](=O)[O-])cc2)CC1	92.2%	3.7 µM	51.8%	103%	–	–
O=C(O)c1cccc(N2CCN(C(=O)COc3ccccc3C(F)(F)F)CC2)c1	–	8.1 µM	51.5%	–	23.7%	–
O=C(O)c1cccc(N2CCN(C(=O)COc3cc(Cl)cc(Cl)c3)CC2)c1	–	7.3 µM	54.6%	–	56.2%	5.2 µM
O=C(O)c1cccc(N2CCN(C(=O)COc3cccc(Cl)c3)CC2)c1	96.4%	2.6 µM	80%	84.3%	37.1%	–
O=C(COc1cccc(Cl)c1)N1CCN(c2cccc([N+](=O)[O-])c2)CC1	–	5.8 µM	62.4%	–	17.1%	–
O=C(O)c1cccc(N2CCN(C(=O)COc3cccc(C(F)(F)F)c3)CC2)c1	89.2%	2.2 µM	67.1%	87.3%	37.9%	–
O=C(O)c1cccc(N2CCN(C(=O)COc3ccc(C(F)(F)F)cc3)CC2)c1	–	7.5 µM	65%	–	31.6%	–
O=C(O)c1cccc(N2CCN(C(=O)COc3ccc(Cl)cc3Cl)CC2)c1	95.2%	2.1 µM	76.1%	103%	29.5%	–
O=C(O)c1ccc(N2CCN(C(=O)COc3cccc(Cl)c3)CC2)cc1	–	6.5 µM	56%	–	6.8%	–
O=C(CCCOc1ccc(Cl)cc1Cl)N1CCN(c2ccc([N+](=O)[O-])cc2)CC1	92.2%	4 µM	65.5%	86.3%	27.7%	–
O=C(COc1ccc(Cl)cc1)N1CCN(c2cccc([N+](=O)[O-])c2)CC1	–	5.4 µM	62.6%	–	23.8%	–
O=C(O)c1cccc(N2CCN(C(=O)COc3ccc(F)cc3)CC2)c1	–	4.6 µM	58.1%	–	41.1%	–
O=C(O)c1ccccc1N1CCN(C(=O)COc2cc(Cl)cc(Cl)c2)CC1	91%	2.2 µM	59.8%	90.2%	23.4%	–
CC(=O)OC1(C(=O)COC(=O)c2ccco2)CC2CCC3C4C=CC(=O)CC4(C)CCC3C2(C)C1 (stereo not drawn)	–	5.7 µM	59.6 to 59.7%	–	–	–
O=C(COc1cc(Cl)cc(Cl)c1)N1CCN(c2ccccc2[N+](=O)[O-])CC1	93.4%	3 µM	77.7%	99%	46.8%	11.4 µM
O=C(O)c1cccc(N2CCN(C(=O)COc3ccc(Cl)cc3)CC2)c1	93.4%	3.7 µM	79.8%	89.2%	56.6%	6.2 µM
O=C(COc1cccc(C(F)(F)F)c1)N1CCN(c2cccc([N+](=O)[O-])c2)CC1	–	4.6 µM	61.9%	–	14.3%	–
O=C(COc1cccc(C(F)(F)F)c1)N1CCN(c2ccc([N+](=O)[O-])cc2)CC1	–	4.9 µM	63.3%	–	4.1%	–
O=C(COc1ccccc1C(F)(F)F)N1CCN(c2cccc([N+](=O)[O-])c2)CC1	–	6.7 µM	56.4%	–	7.7%	–
O=C(COc1cccc(F)c1)N1CCN(c2ccc([N+](=O)[O-])cc2)CC1	–	6.6 µM	63%	–	–	–
O=C(COc1ccc(Cl)cc1)N1CCN(c2ccccc2[N+](=O)[O-])CC1	–	8.2 µM	59.1%	–	38%	–
O=C(O)c1ccc(N2CCN(C(=O)COc3ccc(C(F)(F)F)cc3)CC2)cc1	–	–	46%	–	7.9%	–

Second part, the compound after the results:

Activity [1]	IC50 (Autotaxin [2])	inhibition (Autotaxin [3])	Activity [4]	inhibition (Autotaxin [5])	IC50 (Autotaxin [6])	SMILES
–	4.7 µM	72.6%	–	44.7%	11.3 µM	O=C(COc1ccc(C(F)(F)F)cc1)N1CCN(c2ccccc2[N+](=O)[O-])CC1
–	8.9 µM	55.2%	–	30.2%	–	O=C(O)c1cccc(N2CCN(C(=O)COc3cccc(F)c3)CC2)c1
–	6 µM	54.1%	–	-6.9%	–	CCCCCCCCCCCCCC(=O)NC(CCC(=O)O)C(=O)O (stereo not drawn)
97.6%	1.8 µM	89.1%	90.5%	43.7%	–	O=C(O)c1ccccc1N1CCN(C(=O)COc2ccc(C(F)(F)F)cc2)CC1
–	11.4 µM	50%	–	38.2%	–	O=C(COc1ccccc1C(F)(F)F)N1CCN(c2ccccc2[N+](=O)[O-])CC1
–	6.6 µM	48%	–	7.5%	–	COc1ccc2c(c1)C(NCc1cc(OC)c(OC)cc1N)CCO2 (stereo not drawn)
–	9.2 µM	54.6%	–	-3.7%	–	O=C(COc1ccccc1C(F)(F)F)N1CCN(c2ccc([N+](=O)[O-])cc2)CC1
–	6.4 µM	65.4%	–	–	–	O=C(COc1ccc(F)cc1)N1CCN(c2ccc([N+](=O)[O-])cc2)CC1
–	4.1 µM	50.8%	–	19.6%	–	O=C(O)c1ccc(N2CCN(C(=O)COc3ccc(Cl)cc3)CC2)cc1
–	8.1 µM	50.2%	–	26.6%	–	O=C(COc1ccc(C(F)(F)F)cc1)N1CCN(c2ccc([N+](=O)[O-])cc2)CC1
89.8%	3.4 µM	73.2%	89.5%	7.3%	–	O=C(COc1ccc(Cl)cc1Cl)N1CCN(c2cccc([N+](=O)[O-])c2)CC1
–	6.2 µM	59.8%	–	13.3%	–	O=C(COc1cccc(F)c1)N1CCN(c2cccc([N+](=O)[O-])c2)CC1
–	4.1 µM	69.8%	–	37.1%	–	O=C(COc1ccc(Cl)cc1Cl)N1CCN(c2ccccc2[N+](=O)[O-])CC1
94%	2.2 µM	76%	114%	19.9%	–	O=C(COc1ccc(Cl)cc1)N1CCN(c2ccc([N+](=O)[O-])cc2)CC1
95.8%	2.3 µM	63%	93.1%	20.4%	–	O=C(COc1cc(Cl)cc(Cl)c1)N1CCN(c2ccc([N+](=O)[O-])cc2)CC1
–	4.6 µM	70.6%	–	15.6%	–	O=C(COc1cccc(Cl)c1)N1CCN(c2ccc([N+](=O)[O-])cc2)CC1
–	4.2 µM	60.4%	–	30.3%	–	O=C(COc1ccc(C(F)(F)F)cc1)N1CCN(c2cccc([N+](=O)[O-])c2)CC1
–	6 µM	74.5%	–	32.1%	–	O=C(O)c1ccccc1N1CCN(C(=O)COc2ccc(Cl)cc2)CC1
